Experiments:
Canis familiaris [1] = experiment: Percentage increase in dP/dt maximum observed with 4-[4-[2-(1,1-dioxo-2-isothiazolidinyl)-ethyl]-[…] (50 ug/Kg) in dog; format: functional, Canis lupus familiaris
Summary of the method: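 Standard quinazoline inotrope given iv at 50 µg/kg to anesthetized dogs before each test compound. Left ventricular pressure recorded by Millar catheter via the carotid artery and differentiated to dP/dt max. Response expressed as % increase in dP/dt max; individual values taken from a typical test run.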

Canis familiaris [2] = experiment: Inotropic activity measured as % increase in dP/dt maximum in Anesthetized dog at the dose of 50 ug/Kg administered intravenously; format: functional, Canis lupus familiaris
Summary of the method: (§1)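 Anesthetized dogs. LVP recorded via Millar catheter passed into the left ventricle through the carotid artery, differentiated to dP/dt max. After 0.75 h equilibration, compound given iv in 0.9% saline 0.5 h after a standard quinazoline inotrope (50 µg/kg). Cycle repeated once control levels returned, at least 0.5 h between doses. Reported as % increase in dP/dt max; relative potency normalised by dose to the standard in the same dog.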

Canis familiaris [3] = experiment: Decrease in QA interval in Conscious dog (n=4) 1 hr after a dose of 1 mg / Kg was administered per orally; format: functional, Canis lupus familiaris; parameters: unit not given beside the values
Summary of the method: (§2)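 Conscious dogs (n = 4) given test substance as a solution by oral gavage. QA interval (ms from ECG R wave to arterial pressure pulse upstroke) recorded by computer every 0.16 h, from 0.5 h predose to 4 h postdose. Each time-point value is the mean of six consecutive 8-s sets. Reported as decrease from mean predose control.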

Canis familiaris [4] = experiment: Decrease in QA interval in Conscious dog(n=4) 3h after a dose of 1 mg/Kg was administered per orally; format: functional, Canis lupus familiaris; summary of the method: as §2
Canis familiaris [5] = experiment: Inotropic activity measured as % increase in dP/dt maximum in Anesthetized dog at the dose of 250 ug/Kg administered intravenously; format: functional, Canis lupus familiaris; summary of the method: as §1
Canis familiaris [6] = experiment: Decrease in QA interval in Conscious dog (n=4) 1 hr after a dose of 2 mg/Kg was administered per orally; format: functional, Canis lupus familiaris; summary of the method: as §2
Canis familiaris [7] = experiment: Decrease in QA interval in Conscious dog(n=4) 3h after a dose of 2 mg/Kg was administered per orally; format: functional, Canis lupus familiaris; summary of the method: as §2
Canis familiaris [8] = experiment: Inotropic activity measured as % increase in dP/dt maximum in Anesthetized dog at the dose of 12.5 ug/Kg administered intravenously; format: functional, Canis lupus familiaris; summary of the method: as §1
Canis familiaris [9] = experiment: Decrease in QA interval in Conscious dog(n=4) 3h after a dose of 1 ug/kg was administered per orally; format: functional, Canis lupus familiaris; conditions: in the assay text read “1 mg/kg” for “1 ug/kg”; summary of the method: as §2
Canis familiaris [10] = experiment: Decrease in QA interval in Conscious dog (n=4) 1 hr after a dose of 0.5 mg / Kg was administered per orally; format: functional, Canis lupus familiaris; summary of the method: as §2
Canis familiaris [11] = experiment: Decrease in QA interval in Conscious dog (n=4) 1 hr after a dose of 0.25 mg/Kg was administered per orally; format: functional, Canis lupus familiaris; summary of the method: as §2
Canis familiaris [12] = experiment: Decrease in QA interval in Conscious dog (n=4) 3h after a dose of 0.25 mg/Kg was administered per orally; format: functional, Canis lupus familiaris; summary of the method: as §2
Canis familiaris [13] = experiment: Inotropic activity measured as % increase in dP/dt maximum in Anesthetized dog at the dose of 25 ug/Kg administered intravenously; format: functional, Canis lupus familiaris; summary of the method: as §1
Canis familiaris [14] = experiment: Decrease in QA interval in Conscious dog(n=4) 3h after a dose of 1 mg/kg was administered per orally
Canis familiaris [15] = experiment: Decrease in QA interval in Conscious dog (n=4) 1 hr after a dose of 1 mg/Kg was administered per orally
Canis familiaris [16] = experiment: Decrease in QA interval in Conscious dog (n=4) 3h after a dose of 1 ug/Kg was administered per orally; format: functional, Canis lupus familiaris; conditions: in the assay text read “1 mg/Kg” for “1 ug/Kg”; summary of the method: as §2

For `Cc1ccncc1-c1ccc2nc(O)ccc2c1`, which Relative potency (Canis familiaris [1]) is on record?
The Relative potency was 1.3.

And the dP/dt (Canis familiaris [2])?
The dP/dt was 21%.

For `Cc1cc(O)nc2ccc(-c3cccnc3)cc12`, which Relative potency (Canis familiaris [1]) is on record?
Its Relative potency is 0.7.

And the dP/dt (Canis familiaris [2])?
Its dP/dt is 39%.

For `Oc1ccc2cc(-c3cccnc3)ccc2n1`, which Decrease (Canis familiaris [3]) is on record?
Its Decrease is 14.

And the Decrease (Canis familiaris [4])?
The Decrease was 7.

What about the Relative potency (Canis familiaris [1]) of the same compound?
Its Relative potency is 1.3.

And the dP/dt (Canis familiaris [2])?
Its dP/dt is 54%.

Which Relative potency (Canis familiaris [1]) does the source give for `Oc1ccc2ccc(-c3cccnc3)cc2n1` here?
The Relative potency was 0.2.

What about the dP/dt (Canis familiaris [2]) of the same compound?
Its dP/dt is 6%.

Which results are given for `Oc1ccc2cc(-c3ccccn3)ccc2n1`?
dP/dt (Canis familiaris [5]): 62%; Decrease (Canis familiaris [6]): 2; Decrease (Canis familiaris [7]): 1; Relative potency (Canis familiaris [1]): 0.3

How did the Relative potency (Canis familiaris [1]) turn out when `CSc1cc(-c2ccc(C)nc2C)cc2ccc(O)nc12` was run?
The Relative potency was 0.5.

And the dP/dt (Canis familiaris [2])?
The dP/dt was 20.

What does the source list for `O=[N+]([O-])c1cc2cc(-c3cccnc3)ccc2nc1O`?
Relative potency (Canis familiaris [1]): 0.6; dP/dt (Canis familiaris [2]): 39%

What does the source list for `N#Cc1cc2cc(-c3cccnc3)ccc2nc1O`?
Relative potency (Canis familiaris [1]): 0.9; dP/dt (Canis familiaris [2]): 46%

What does the source list for `CCc1cc(-c2ccc(C)nc2C)cc2ccc(O)nc12`?
Relative potency (Canis familiaris [1]): 1; dP/dt (Canis familiaris [2]): 35%

`Oc1ccc2cc(-c3ccnnc3)ccc2n1` was tested. Which Relative potency (Canis familiaris [1]) did it give?
The Relative potency was 1.3.

What about the dP/dt (Canis familiaris [2]) of the same compound?
Its dP/dt is 43%.

For `Cc1cc(-c2cccnc2)cc2ccc(O)nc12`, which dP/dt (Canis familiaris [8]) is on record?
Its dP/dt is 112%.

What about the Decrease (Canis familiaris [9]) of the same compound?
The Decrease was 20.

What about the Relative potency (Canis familiaris [1]) of the same compound?
The Relative potency was 9.

And the Decrease (Canis familiaris [10])?
Its Decrease is 16.

Which results are given for `Oc1ccc2cc(-c3ncccn3)ccc2n1`?
Decrease (Canis familiaris [3]): 4; Decrease (Canis familiaris [9]): 4; Relative potency (Canis familiaris [1]): 0.7; dP/dt (Canis familiaris [2]): 28%

For `Cc1ccc(-c2ccc3c(c2)CCC(=O)N3)c(C)n1`, which Relative potency (Canis familiaris [1]) is on record?
Its Relative potency is 0.8.

What about the dP/dt (Canis familiaris [2]) of the same compound?
Its dP/dt is 32%.

What does the source list for `COc1cc(-c2ccc(C)nc2C)cc2ccc(O)nc12`?
Relative potency (Canis familiaris [1]): 0.4; dP/dt (Canis familiaris [2]): 11%

For `Oc1ccc2cc(-c3cccnn3)ccc2n1`, which Decrease (Canis familiaris [3]) is on record?
Its Decrease is 8.

And the Decrease (Canis familiaris [9])?
Its Decrease is 5.

And the Relative potency (Canis familiaris [1])?
The Relative potency was 0.7.

And the dP/dt (Canis familiaris [2])?
Its dP/dt is 32%.

How did the dP/dt (Canis familiaris [5]) turn out when `CSc1ccc(C(=O)c2[nH]c(=O)[nH]c2C)cc1` [ENOXIMONE] was run?
Its dP/dt is 32%.

And the Relative potency (Canis familiaris [1])?
The Relative potency was 0.013.

`Oc1ccc2c(-c3cccnc3)cccc2n1` was tested. Which Decrease (Canis familiaris [3]) did it give?
The Decrease was 9.

What about the Decrease (Canis familiaris [9]) of the same compound?
The Decrease was 4.

And the Relative potency (Canis familiaris [1])?
The Relative potency was 0.9.

What about the dP/dt (Canis familiaris [2]) of the same compound?
Its dP/dt is 44%.

For `Cc1[nH]c(=O)c(C#N)cc1-c1ccncc1` [MILRINONE], which Decrease (Canis familiaris [11]) is on record?
The Decrease was 13.

What about the Decrease (Canis familiaris [12]) of the same compound?
The Decrease was 7.

And the Relative potency (Canis familiaris [1])?
The Relative potency was 1.6.

And the dP/dt (Canis familiaris [13])?
The dP/dt was 46%.

With `Oc1ccc2cc(-c3cncnc3)ccc2n1` as the compound, how does the Decrease (Canis familiaris [3]) read?
Its Decrease is 3.

And the Decrease (Canis familiaris [14])?
Its Decrease is 1.

And the Relative potency (Canis familiaris [1])?
Its Relative potency is 1.1.

What about the dP/dt (Canis familiaris [2]) of the same compound?
Its dP/dt is 44%.

With `Cc1ccc(-c2cc(O)c3nc(O)ccc3c2)c(C)n1` as the compound, how does the Relative potency (Canis familiaris [1]) read?
Its Relative potency is less than 0.1.

And the dP/dt (Canis familiaris [2])?
The dP/dt was 19%.

`Cc1ccc(-c2cc(Br)c3nc(O)ccc3c2)c(C)n1` was tested. Which Relative potency (Canis familiaris [1]) did it give?
The Relative potency was 0.7.

What about the dP/dt (Canis familiaris [2]) of the same compound?
Its dP/dt is 41%.

For `Cc1cc2nc(O)ccc2cc1-c1cccnc1`, which dP/dt (Canis familiaris [5]) is on record?
Its dP/dt is 51%.

What about the Relative potency (Canis familiaris [1]) of the same compound?
Its Relative potency is 0.2.

Which Relative potency (Canis familiaris [1]) does the source give for `Nc1ccc(-c2ccc3nc(O)ccc3c2)cn1` here?
The Relative potency was 0.8.

And the dP/dt (Canis familiaris [2])?
Its dP/dt is 30%.

For `Cc1ncccc1-c1ccc2nc(O)ccc2c1`, which Relative potency (Canis familiaris [1]) is on record?
The Relative potency was 1.7.

And the dP/dt (Canis familiaris [2])?
The dP/dt was 74%.

How did the Decrease (Canis familiaris [3]) turn out when `Cc1ccc(-c2ccc3nc(O)ccc3c2)c(C)n1` was run?
The Decrease was 6.

And the Decrease (Canis familiaris [9])?
The Decrease was 5.

And the Relative potency (Canis familiaris [1])?
The Relative potency was 1.4.

What about the dP/dt (Canis familiaris [2]) of the same compound?
The dP/dt was 37%.

With `COc1ccc(-c2ccc3nc(O)ccc3c2)cn1` as the compound, how does the Relative potency (Canis familiaris [1]) read?
The Relative potency was 0.3.

What about the dP/dt (Canis familiaris [2]) of the same compound?
The dP/dt was 11%.

Which Relative potency (Canis familiaris [1]) does the source give for `Cc1ccc(-c2ccc3nc(O)ccc3c2)cn1` here?
Its Relative potency is 1.3.

What about the dP/dt (Canis familiaris [2]) of the same compound?
Its dP/dt is 46%.

Which results are given for `O=C1CCc2cc(-c3cccnc3)ccc2N1`?
Decrease (Canis familiaris [15]): 10; Decrease (Canis familiaris [16]): 7; Relative potency (Canis familiaris [1]): 1.1; dP/dt (Canis familiaris [2]): 41%

Which results are given for `Oc1ccc2cc(-c3ccncn3)ccc2n1`?
Decrease (Canis familiaris [3]): 6; Decrease (Canis familiaris [9]): 2; Relative potency (Canis familiaris [1]): 1.2; dP/dt (Canis familiaris [2]): 38%

Which results are given for `Nc1cc2cc(-c3cccnc3)ccc2nc1O`?
Relative potency (Canis familiaris [1]): 0.9; dP/dt (Canis familiaris [2]): 63%

`Cc1ccc(-c2cc(C(C)C)c3nc(O)ccc3c2)c(C)n1` was tested. Which Relative potency (Canis familiaris [1]) did it give?
The Relative potency was 0.4.

What about the dP/dt (Canis familiaris [2]) of the same compound?
The dP/dt was 16%.

Which dP/dt (Canis familiaris [8]) does the source give for `Cc1ccc(-c2cc(C)c3nc(O)ccc3c2)c(C)n1` here?
The dP/dt was 43%.

And the Decrease (Canis familiaris [3])?
Its Decrease is 21.

And the Decrease (Canis familiaris [14])?
Its Decrease is 19.

What about the Relative potency (Canis familiaris [1]) of the same compound?
Its Relative potency is 4.3.

What does the source list for `Oc1ccc2cc(-c3ccncc3)ccc2n1`?
Decrease (Canis familiaris [3]): 13; Decrease (Canis familiaris [4]): 8; Relative potency (Canis familiaris [1]): 0.9; dP/dt (Canis familiaris [2]): 51%
